The text below walks through data of ChEMBL document CHEMBL1157169, “A class of novel nitronyl nitroxide labeling basic and acidic amino acids: synthesis, application for preparing ESR optionally labeling peptides, and bioactivity investigations” (Bioorg Med Chem, 2008).

pEC50: −log10 of the molar value. Where a SMILES comes first, the peptide text is derived from it. The star is where a group is joined. X2 = CC1(C)N(O)C(c2ccc(OCC(=O)*)cc2)=[N+]([O-])C1(C)C; X1 = CC1(C)N(O)C(c2ccc(OCCN*)cc2)=[N+]([O-])C1(C)C

In general, inhibition refers to the share of the control response that was lost under treatment. Usually pEC50 stands for the EC50 on a negative log10 scale, so that one unit is a factor of ten.

Data set [1] concerns Aorta. The data set can be described thus: Nitric oxide radical scavenging activity in rat aortic strip assessed as inhibition of acetylcholine-induced vasorelaxation at 10 uM. Type of data set: functional, tissue-based.
In data set [2] the test system is Aorta. The data set can be described thus: Nitric oxide radical scavenging activity in rat aortic strip assessed as inhibition of acetylcholine-induced vasorelaxation at 1 uM. Type of data set: functional, tissue-based.
Data set [3] concerns Aorta. The data set is described as follows: Nitric oxide radical scavenging activity in rat aortic strip assessed as inhibition of acetylcholine-induced vasorelaxation at 100 uM. Type of data set: functional, tissue-based.
The nature of data set [4]: Aqueous stability assessed as decomposition time at pH 2.0. It counts as physicochemical. The settings on record: buffer. Put shortly: (§1)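 Each sample dissolved in aqueous solution at pH 2.0, 7.4 or 11.5 (final 10^-2 mM) and held at room temperature for up to 200 h. Decomposition followed by TLC (CHCl3/CH3OH, 20:1). Value is the time at which decomposition appeared.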

Data set [5] can be described thus: Aqueous stability assessed as decomposition time at pH 7.4. It counts as physicochemical. The settings on record: buffer. Put shortly:
as §1

Data set [6] in a line: Aqueous stability assessed as decomposition time at pH 11.5. To be noted: buffer. It counts as physicochemical. The essentials:
as §1

Data set [7] deals with PC-12. The data set can be described thus: Radical scavenging activity in rat PC12 cells assessed as inhibition of nitric oxide radical-induced cell damage by MTT assay. Type of data set: functional, cell-based. Put shortly: (§2)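 PC12 cells grown in DMEM with 10% heat-inactivated horse serum, 5% FBS and 1.0 mM pyruvate at 37 °C, 5% CO2. Seeded at 20,000 cells/well on poly-L-lysine and attached 24 h. Pretreated 1 h with 12.5–200 µM compound. Damage induced by SNP 2 mM for 2 h (NO), H2O2 1 mM for 1 h, or H2O2 1 mM/Fe(II) 30 µM for 1 h (·OH). Media replaced, cells incubated 14 h, survival measured by MTT.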

Data set [8] has as its system PC-12. The data set is described as follows: Radical scavenging activity in rat PC12 cells assessed as inhibition of hydrogen peroxide radical-induced cell damage by MTT assay. Type of data set: functional, cell-based. The essentials: as §2
(Tetrazolium assays rely on reduction of a dye to a coloured formazan, in cell work by metabolically active cells.)

Data set [9] deals with Blood. The data set can be described thus: Inhibition of 10 uM adenosine diphosphate-induced platelet aggregation in rabbit blood. It counts as functional, Oryctolagus cuniculus. Put shortly: (§3)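 Platelet-rich plasma made by centrifuging normal rabbit blood anticoagulated with sodium citrate (3.8% final). Platelets adjusted to 2×10^5/µl with autologous plasma. Aggregation induced by PAF or ADP (final 10^-5–10^-7 M) and read by turbidimetry in an aggregometer. Maximal aggregation rate (Am%) taken as peak height of the curve.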

Data set [10] concerns Blood. The data set is described as follows: Inhibition of 1 uM adenosine diphosphate-induced platelet aggregation in rabbit blood. Type of data set: functional, Oryctolagus cuniculus. Put shortly:
as §3

Data set [11] concerns Blood. The data set can be described thus: Inhibition of 0.1 uM adenosine diphosphate-induced platelet aggregation in rabbit blood. Type of data set: functional, Oryctolagus cuniculus. The essentials: as §3
For data set [12], the system named is Blood. The data set is described as follows: Inhibition of 10 uM platelet activating factor-induced platelet aggregation in rabbit blood. It counts as functional, Oryctolagus cuniculus. Put shortly:
as §3

For data set [13], the system named is Blood. The data set can be described thus: Inhibition of 1 uM platelet activating factor-induced platelet aggregation in rabbit blood. Type of data set: functional, Oryctolagus cuniculus. The essentials: as §3
The test system of data set [14] is Blood. The data set can be described thus: Inhibition of 0.1 uM platelet activating factor-induced platelet aggregation in rabbit blood. It counts as functional, Oryctolagus cuniculus. Put shortly:
as §3

For data set [15], the system named is Rattus norvegicus. The data set is described as follows: Antithrombotic activity in Wistar rat assessed as wet thrombus weight at 5 umol/kg. It counts as functional. Put shortly: (§4)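 Male Wistar rats (250–300 g) anesthetized with pentobarbital sodium (80.0 mg/kg, ip). The right carotid artery and left jugular vein were cannulated via a polyethylene tube containing a thread, filled with NS or compound dissolved in NS (vehicle NS). Blood shunted 15 min. The thread was weighed wet, then after 2 weeks in a desiccator weighed dry. n = 10, ANOVA.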

The test system of data set [16] is Plasma. The data set can be described thus: Thrombolytic activity in rabbit plasma assessed as euglobulin clot lysis time at 4.5 uM. Type of data set: functional, Oryctolagus cuniculus. The essentials:
(§5)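 Rabbit plasma diluted 1:20 in water and precipitated at pH 5.7 with 0.25% acetic acid for 30 min at 4 °C. Centrifuged at 2000g for 15 min. […] Sample added and time to clot lysis recorded.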

For data set [17], the species on record is Oryctolagus cuniculus. The data set can be described thus: Thrombolytic activity against rabbit fibrinogen assessed as fibrinogen lysis area at 4.5 uM. Put shortly: (§6)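 Equal volumes of 0.3% rabbit fibrinogen and 0.95% agarose in 50 mM sodium barbiturate buffer (pH 7.8), coagulated with thrombin (100 IU/mL). After 30 min at 4 °C, 5 mm wells were punched and 30 µl of sample in NS added per well. Plates incubated and lysis area measured in mm². ANOVA.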

Data set [18] relates to Rattus norvegicus. The data set can be described thus: Thrombolytic activity in Wistar rat assessed as reduction in thrombus weight at 10 umol/kg. It counts as functional. Put shortly: (§7)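 Male Wistar rats (200–300 g) anesthetized with pentobarbital sodium (80.0 mg/kg, ip). A steel helix was left 15 min in 1.0 ml carotid artery blood, and the helix with thrombus was weighed. It was placed in a polyethylene tube filled with heparin sodium (50 IU/ml NS) inserted into the left jugular vein. Heparin was injected, then compound dissolved in NS. Read-out is reduction in thrombus weight.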

In data set [19] the test system is Rattus norvegicus. The data set is described as follows: Antithrombotic activity in Wistar rat assessed as dry thrombus weight at 5 umol/kg.
Data set [20] has as its system PC-12. The data set can be described thus: Radical scavenging activity in rat PC12 cells assessed as inhibition of hydroxyl radical-induced cell damage by MTT assay. Type of data set: functional, cell-based. Put shortly: as §2
Data set [21] deals with Rattus norvegicus. The data set can be described thus: Antithrombotic activity in Wistar rat assessed as wet thrombus weight at 20 mg/kg. It counts as functional. Put shortly: as §4
Data set [22] relates to Rattus norvegicus. The data set is described as follows: Antithrombotic activity in Wistar rat assessed as dry thrombus weight at 20 mg/kg. Type of data set: functional. The essentials:
as §4

The test system of data set [23] is Plasma. The data set is described as follows: Thrombolytic activity in rabbit plasma assessed as euglobulin clot lysis time at 2.2 uM. Type of data set: functional, Oryctolagus cuniculus. The essentials:
as §5

In data set [24] the test system is Plasma. The data set can be described thus: Thrombolytic activity in rabbit plasma assessed as euglobulin clot lysis time at 1.1 uM. It counts as functional, Oryctolagus cuniculus. Put shortly:
as §5

For data set [25], the species on record is Oryctolagus cuniculus. The data set is described as follows: Thrombolytic activity against rabbit fibrinogen assessed as fibrinogen lysis area at 2.2 uM. Put shortly:
as §6

The species named for data set [26] is Oryctolagus cuniculus. The data set can be described thus: Thrombolytic activity against rabbit fibrinogen assessed as fibrinogen lysis area at 1.1 uM. Put shortly:
as §6

Data set [27] has as its system Rattus norvegicus. The data set can be described thus: Thrombolytic activity in Wistar rat assessed as reduction in thrombus weight at 5 umol/kg. Type of data set: functional. Put shortly: as §7
The test system of data set [28] is Rattus norvegicus. The data set can be described thus: Thrombolytic activity in Wistar rat assessed as reduction in thrombus weight at 2.5 umol/kg. It counts as functional. The essentials: as §7

As for `CC1(C)N(O)C(c2ccc(OCC(=O)O)cc2)=[N+]([O-])C1(C)C`, the inhibition in [1] amounted to 72.4%; in [2], 25.3%; in data set [3] it was 99%. Further, the Time in data set [4] is above 200 h; in data set [5], above 200 h; in data set [6] it was above 200 h; in [16], 223.11 min. For the same compound, the values for the pEC50 in data set [7] and in [8] were 4.03 and 4.50, respectively. For the same compound, the “inhibition (INH)” value is recorded as 51.98% in data set [9]; 50.65% in data set [10]; 49.33% in data set [11]; 53.8% in data set [12]; 51.4% in data set [13]; 52.45% in data set [14]. The Activity in data set [15] came to 38.76 mg; in [17], 26.6 mm2; in data set [18], 12.11 mg. In addition, the dry thrombus weight in data set [19] was found to be 6.67 mg.
Take `CC(C)[C@H](NC(=O)[C@H](CC(=O)O)NC(=O)CNC(=O)[C@@H](N)CCCNC(=N)NC(=O)COc1ccc(C2=[N+]([O-])C(C)(C)C(C)(C)N2O)cc1)C(=O)O` (H-R(X2)GDV-OH): the results for the inhibition in [1], in data set [2] and in data set [3] were 72.8%, 26.2% and 96.6%, respectively. The pEC50 in data set [7] is 4.03; in data set [8], 4.48; in [20], 3.99. Moreover, the “inhibition (INH)” value in [9] stood at 50.2%; in data set [10], 39.6%; in data set [11], 16.38%; in data set [12], 50.26%; in [13], 32.8%; in data set [14], 19.88%. For the same compound, the Activity in [15] turned out to be 26.11 mg. Also, in [19], the dry thrombus weight amounted to 4.18 mg.
For `CC1(C)N(O)C(c2ccc(O)cc2)=[N+]([O-])C1(C)C`, the inhibition in [1] is 73.1%; in data set [2] it was 26.1%; in data set [3], 99.2%. Also, the Time in [4], in data set [5] and in [6] was above 200 h in each case. Further, the pEC50 was 4.40 in data set [7], 4.31 in data set [8] and 4.24 in [20]. For the same compound, the “inhibition (INH)” value in data set [9] is 49.28%; in data set [10], 50.39%; in data set [11] it was 49.01%; in [12] it was 54%; in data set [13] it was 52.45%; in [14] it was 53.04%. The Activity in data set [15] amounted to 38.9 mg. In addition, the dry thrombus weight in data set [19] amounted to 6.8 mg.
Consider `CC1(C)N(O)C(c2ccc(OCCNC(=O)C[C@H](NC(=O)CNC(=O)[C@@H](N)CCCNC(=N)N)C(=O)N[C@@H](CO)C(=O)O)cc2)=[N+]([O-])C1(C)C` (H-RGD(X1)S-OH), for which the values for the inhibition in data set [1], in [2] and in [3] were 71.3%, 24% and 95.9%, respectively. The pEC50 was 4.03 in [7], 4.49 in data set [8] and 3.99 in [20]. For the same compound, the “inhibition (INH)” value in [9] came to 50%; in [10], 39.43%; in data set [11], 16.11%; in data set [12] it was 51.59%; in [13] it was 34.33%; in data set [14], 21.52%. Besides, the Activity in data set [15] was found to be 25.01 mg. In addition, in [19], the dry thrombus weight is 4.08 mg.
`CC(=O)Oc1ccccc1C(=O)O` [ASPIRIN]: the Activity turned out to be 24.16 mg in data set [21] and 4.04 mg in data set [22].
For `C[C@H](NC(=O)[C@@H]1CCCN1)C(=O)N[C@@H](CCCCNC(=O)COc1ccc(C2=[N+]([O-])C(C)(C)C(C)(C)N2O)cc1)C(=O)O`, the inhibition in [1] was 73.9%; in data set [2] it was 26.6%; in [3] it was 99.1%. Besides, the pEC50 is 4.05 in [7], 4.54 in data set [8] and 4.00 in [20]. Moreover, the Time in data set [16] amounted to 102.95 min; in data set [23] it was 128.8 min; in [24] it was 149 min. In addition, the Activity in data set [17] worked out at 234 mm2; in data set [25], 216 mm2; in data set [26], 197 mm2; in [18], 24.2 mg; in data set [27], 15.38 mg; in data set [28], 11.06 mg.
Turning to `C[C@H](NC(=O)[C@@H]1CCCN1)C(=O)N[C@@H](CCCCN)C(=O)O` (H-Pro-Ala-Lys-OH), the inhibition is 6.1% in data set [1], 4.5% in data set [2] and 9.5% in data set [3]. Besides, the Time in data set [16] was 101.6 min. Further, the Activity came to 214 mm2 in data set [17] and 24.11 mg in [18].
